Test [1] concerns the target T1, Neuropeptide Y receptor type 4 (Homo sapiens, UniProt P50391). The experiment in a line: Agonist activity at human NPY Y4 receptor expressed in CHO cells co-expressing Gqi5-mtAEQ assessed as induction of calcium mobilization by aequorin luminescence assay. It counts as functional, cell-based. Summed up: (§1)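 Luminescence was integrated as area under the curve and normalized to the response to 1 µM PP. Data are means ± SEM of at least 3 independent experiments, each run in triplicate.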

Test [2] concerns the target T1, Neuropeptide Y receptor type 4. Put plainly: Intrinsic activity at human NPY Y4 receptor expressed in CHO cells co-expressing Gqi5-mtAEQ assessed as induction of calcium mobilization by aequorin luminescence assay relative to pancreatic polypeptide. It counts as functional, cell-based. In outline: as §1
Test [3] shares this target. Put plainly: Agonist activity at human NPY Y4 receptor expressed in HEK293 cells co-expressing CRE-Luc gene assessed as inhibition of forskolin stimulated luciferase activity after 4.5 hrs by luminescence assay. It counts as functional, cell-based. Summed up:
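HEK293 cells stably co-transfected with a CRE-controlled firefly luciferase reporter and hY4R, tested in phenol-red-free DMEM, pH 7.4. The maximal inhibition by PP was set to 0% activity (α = 1.0). Data are means ± SEM of at least 3 experiments in triplicate.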

In test [4] the target is T2, Neuropeptide Y receptor type 1 (Homo sapiens, UniProt P25929).
T2 sequence (P25929 whole entry): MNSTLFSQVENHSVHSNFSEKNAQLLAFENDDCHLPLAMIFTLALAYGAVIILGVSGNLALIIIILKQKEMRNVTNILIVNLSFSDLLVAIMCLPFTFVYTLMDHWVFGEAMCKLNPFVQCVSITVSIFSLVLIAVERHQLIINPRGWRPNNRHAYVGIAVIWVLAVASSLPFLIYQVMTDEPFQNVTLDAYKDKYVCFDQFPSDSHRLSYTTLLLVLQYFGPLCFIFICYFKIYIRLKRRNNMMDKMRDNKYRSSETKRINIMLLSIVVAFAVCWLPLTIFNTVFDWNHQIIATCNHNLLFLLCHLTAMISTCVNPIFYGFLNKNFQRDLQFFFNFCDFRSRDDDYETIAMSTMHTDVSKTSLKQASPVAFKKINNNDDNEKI
Put plainly: Displacement of [3H]UR-MK136 from human NPY Y1 receptor expressed in human MCF7 cells by liquid scintillation counting. It counts as cell-based.

In test [5] the target is T1, Neuropeptide Y receptor type 4. The experiment in a line: Displacement of [3H](2R,7R)-10 from human NPY Y4 receptor expressed in CHO cells co-expressing Gqi5-mtAEQ after 90 mins in presence of sodium-free HEPES buffer by liquid scintillation counting. Format: cell-based.
The target is the same in test [6]. Put plainly: Displacement of [3H](2R,7R)-10 from human NPY Y4 receptor expressed in CHO cells co-expressing Gqi5-mtAEQ after 90 mins in presence of L-15 medium by liquid scintillation counting. It counts as cell-based.
Test [7] shares this target. Put plainly: Displacement of [3H]18 from human NPY Y4 receptor expressed in CHO cells co-expressing Gqi5-mtAEQ after 90 mins by liquid scintillation counting. Format: cell-based.
In test [8] the target is T3, Neuropeptide Y receptor type 5 (Homo sapiens, UniProt Q15761).
T3 sequence (Q15761 whole entry): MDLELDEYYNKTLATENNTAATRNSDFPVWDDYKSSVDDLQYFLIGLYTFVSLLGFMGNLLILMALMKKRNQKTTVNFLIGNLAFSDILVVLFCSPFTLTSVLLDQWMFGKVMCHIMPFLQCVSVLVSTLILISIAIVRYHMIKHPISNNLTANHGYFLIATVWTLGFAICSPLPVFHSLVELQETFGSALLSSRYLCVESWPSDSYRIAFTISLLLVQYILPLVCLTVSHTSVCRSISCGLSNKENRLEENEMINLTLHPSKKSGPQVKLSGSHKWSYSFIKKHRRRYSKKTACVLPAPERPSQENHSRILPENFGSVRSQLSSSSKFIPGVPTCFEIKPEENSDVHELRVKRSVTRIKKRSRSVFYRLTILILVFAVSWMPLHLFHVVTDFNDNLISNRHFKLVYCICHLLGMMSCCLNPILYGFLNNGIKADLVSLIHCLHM
The experiment in a line: Displacement of [3H]propionyl-pNPY from human NPY Y5 receptor expressed in human HEC1b cells after 120 mins by liquid scintillation counting. Format: cell-based. Summed up:
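Adherent HEC-1B-hY5 cells in buffer II with 1% BSA and 0.1 mg/mL bacitracin at 22 °C. […] Incubation was 120 min, followed by ice-cold washes, lysis and scintillation counting.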

Test [9] concerns the target T1, Neuropeptide Y receptor type 4. The experiment in a line: Binding affinity to human NPY Y4 receptor expressed in CHO cells co-expressing Gqi5-mtAEQ assessed as apparent association rate constant after 2 to 180 mins by liquid scintillation counting. It counts as cell-based. Particulars: tested as the 3H-labelled form. Summed up:
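Adherent CHO-hY4-Gqi5-mtAEQ cells (about 90% confluent) in buffer I with 1% BSA and 0.1 mg/mL bacitracin at 22 °C. Tritiated radioligand was applied at 1.5 nM for 2–180 min. Wells were washed twice with ice-cold buffer I, lysed and counted. kobs was taken from ln[Beq/(Beq-Bt)] versus time. Data are means of 3 experiments in triplicate.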

The target is the same in test [10]. The experiment in a line: Binding affinity to human NPY Y4 receptor expressed in CHO cells co-expressing Gqi5-mtAEQ assessed as fast dissociation rate constant preincubated for 2 hrs followed by addition of (2R,7R)-Diaminooctanedioyl-bis(Tyr-Arg-Leu-Arg-Tyr-amide)Hexa(hydrotrifluoroacetate) by liquid scintillation counting. As to conditions: tested as the 3H-labelled form. It counts as cell-based.

Test [11] shares this target. The experiment in a line: Binding affinity to human NPY Y4 receptor expressed in CHO cells co-expressing Gqi5-mtAEQ assessed as slow dissociation rate constant preincubated for 2 hrs followed by addition of (2R,7R)-Diaminooctanedioyl-bis(Tyr-Arg-Leu-Arg-Tyr-amide)Hexa(hydrotrifluoroacetate) by liquid scintillation counting. Format: cell-based. As to conditions: tested as the 3H-labelled form.

For test [12] the target is unchanged. The experiment in a line: Binding affinity to human NPY Y4 receptor expressed in CHO cells co-expressing Gqi5-mtAEQ assessed as unspecific binding in presence of (2R,7R)-Diaminooctanedioyl-bis(Tyr-Arg-Leu-Arg-Tyr-amide)Hexa(hydrotrifluoroacetate) by liquid scintillation counting. It counts as cell-based. As to conditions: tested as the 3H-labelled form.
For test [13] the target is unchanged. Put plainly: Binding affinity to human NPY Y4 receptor expressed in CHO cells co-expressing Gqi5-mtAEQ assessed as fast dissociation half life t1/2(1) at 1.5 uM incubated for 2 hrs in presence of 200-fold excess of (2R,7R)-Diaminooctanedioyl-bis(Tyr-Arg-Leu-Arg-Tyr-amide)Hexa(hydrotrifluoroacetate) by liquid scintillation counting. Particulars: tested as the 3H-labelled form. Format: cell-based.

Test [14] shares this target. Put plainly: Binding affinity to human NPY Y4 receptor expressed in CHO cells co-expressing Gqi5-mtAEQ assessed as slow dissociation half life t1/2(2) at 1.5 uM incubated for 2 hrs in presence of 200-fold excess of (2R,7R)-Diaminooctanedioyl-bis(Tyr-Arg-Leu-Arg-Tyr-amide)Hexa(hydrotrifluoroacetate) by liquid scintillation counting. Format: cell-based. Particulars: tested as the 3H-labelled form.

For test [15] the target is unchanged. The experiment in a line: Binding affinity to human NPY Y4 receptor expressed in CHO cells co-expressing Gqi5-mtAEQ assessed as slow dissociation constant at 1.5 uM incubated for 2 hrs in presence of 200-fold excess of (2R,7R)-Diaminooctanedioyl-bis(Tyr-Arg-Leu-Arg-Tyr-amide)Hexa(hydrotrifluoroacetate) by liquid scintillation counting. It counts as cell-based. Particulars: tested as the 3H-labelled form.

Test [16] shares this target. The experiment in a line: Binding affinity to human NPY Y4 receptor expressed in CHO cells co-expressing Gqi5-mtAEQ assessed as slow dissociation half life at 1.5 uM incubated for 2 hrs in presence of 200-fold excess of (2R,7R)-Diaminooctanedioyl-bis(Tyr-Arg-Leu-Arg-Tyr-amide)Hexa(hydrotrifluoroacetate) by liquid scintillation counting. As to conditions: tested as the 3H-labelled form. It counts as cell-based.

Structures are written as SMILES.

Experimental findings from ChEMBL document CHEMBL4477203 (J Med Chem, 2016) are described below.

T1 sequence (P50391 whole entry): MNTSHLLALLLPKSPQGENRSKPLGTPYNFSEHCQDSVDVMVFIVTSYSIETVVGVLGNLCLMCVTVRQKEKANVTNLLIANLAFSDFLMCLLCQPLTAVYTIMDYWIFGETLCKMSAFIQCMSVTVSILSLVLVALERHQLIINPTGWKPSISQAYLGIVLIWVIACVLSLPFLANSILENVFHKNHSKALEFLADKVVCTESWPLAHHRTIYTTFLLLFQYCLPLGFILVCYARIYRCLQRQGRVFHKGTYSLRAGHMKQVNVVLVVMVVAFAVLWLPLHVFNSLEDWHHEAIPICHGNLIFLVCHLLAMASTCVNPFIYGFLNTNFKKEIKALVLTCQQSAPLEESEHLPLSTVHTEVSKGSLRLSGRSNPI

Turning to `CCC(=O)N[C@@H](CCCC[C@H](N)C(=O)N[C@@H](Cc1ccc(O)cc1)C(=O)N[C@@H](CCCNC(=N)N)C(=O)N[C@@H](CC(C)C)C(=O)N[C@@H](CCCNC(=N)N)C(=O)N[C@@H](Cc1ccc(O)cc1)C(N)=O)C(=O)N[C@@H](Cc1ccc(O)cc1)C(=O)N[C@@H](CCCNC(=N)N)C(=O)N[C@@H](CC(C)C)C(=O)N[C@@H](CCCNC(=N)N)C(=O)N[C@@H](Cc1ccc(O)cc1)C(N)=O`, the EC50 was found to be 14 nM in test [1] and 4 nM in [3]. For the same compound, the Intrinsic activity in test [2] was found to be 0.76. For the same compound, the Ki in test [4] is 400 nM; in test [5] it was 0.87 nM; in [6] it was 6.3 nM; in [7], 0.32 nM; in test [8] it was 710 nM. In addition, the K was found to be 0.0467 min⁻¹ in test [9], 0.0329 min⁻¹ in test [10], 0.0024 min⁻¹ in test [11] and 0.0085 min⁻¹ in test [15]. Besides, the Activity in test [12] turned out to be 10%. Besides, the T1/2 in test [13] turned out to be 0.352 h; in test [14], 4.82 h; in test [16], 1.36 h.
